Measurements: ChEMBL document CHEMBL1140956, “Syntheses of 4-(indole-3-yl)quinazolines: a new class of epidermal growth factor receptor tyrosine kinase inhibitors” (Eur J Med Chem, 2008)

Columns and labels:
[1] = biological target: Epidermal growth factor receptor (Homo sapiens, UniProt P00533); test: Inhibition of human EGFR tyrosine kinase activity
PC-3 = test: Growth inhibition of human PC3 cells after 72 hrs by SRB assay; type: functional; conditions: PC-3, 48 h, in the assay text read “48 hrs” for “72 hrs”
Procedure, shortened: (§1)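 NCI 60-cell-line screen. Cells were grown in RPMI 1640 with 5% fetal bovine serum, plated at 5000–40 000 cells/well by doubling time, and held 24 h at 37 °C, 5% CO2. Time-zero plates were TCA-fixed when the DMSO-solubilized drug was added at five concentrations (10-fold or ½-log dilutions). After 48 h, cells were fixed with cold TCA and stained with 0.4% SRB in 1% acetic acid. Bound dye was dissolved in 10 mM trizma base and read at 515 nm. Percentage growth was calculated relative to time-zero and control.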

HT-29 = test: Growth inhibition of human HT29 cells after 72 hrs by SRB assay; type: functional; conditions: HT-29, 48 h, in the assay text read “48 hrs” for “72 hrs”; procedure, shortened: as §1
[2] = biological target: Receptor tyrosine-protein kinase erbB-2 (Homo sapiens) (UniProt P04626); test: Inhibition of human HER2 tyrosine kinase activity at 100 nM
A498 = test: Growth inhibition of human A498 cells after 72 hrs by SRB assay; type: functional; conditions: A498, 48 h, in the assay text read “48 hrs” for “72 hrs”; procedure, shortened: as §1
IGROV-1 = test: Growth inhibition of human IGROV1 cells after 72 hrs by SRB assay; type: functional; conditions: IGROV-1, 48 h, in the assay text read “48 hrs” for “72 hrs”; procedure, shortened: as §1
NCI-H322M = test: Growth inhibition of human NCI-H322M cells after 72 hrs by SRB assay; type: functional; conditions: 48 h, in the assay text read “48 hrs” for “72 hrs”; procedure, shortened: as §1
TK-10 = test: Growth inhibition of human TK10 cells after 72 hrs by SRB assay; type: functional; conditions: TK-10, 48 h, in the assay text read “48 hrs” for “72 hrs”; procedure, shortened: as §1
EKVX = test: Growth inhibition of human EKVX cells after 72 hrs by SRB assay; type: functional; conditions: 48 h, in the assay text read “48 hrs” for “72 hrs”; procedure, shortened: as §1
ACHN = test: Growth inhibition of human ACHN cells after 72 hrs by SRB assay; type: functional; conditions: 48 h, in the assay text read “48 hrs” for “72 hrs”; procedure, shortened: as §1
SK-OV-3 = test: Growth inhibition of human SKOV3 cells after 72 hrs by SRB assay; type: functional; conditions: SK-OV-3, 48 h, in the assay text read “48 hrs” for “72 hrs”; procedure, shortened: as §1
HOP-92 = test: Growth inhibition of human HOP92 cells after 72 hrs by SRB assay; type: functional; conditions: HOP-92, 48 h, in the assay text read “48 hrs” for “72 hrs”; procedure, shortened: as §1
SNB-75 = test: Growth inhibition of human SNB75 cells after 72 hrs by SRB assay; type: functional; conditions: SNB-75, 48 h, in the assay text read “48 hrs” for “72 hrs”; procedure, shortened: as §1

Chain of Epidermal growth factor receptor (P00533 whole entry): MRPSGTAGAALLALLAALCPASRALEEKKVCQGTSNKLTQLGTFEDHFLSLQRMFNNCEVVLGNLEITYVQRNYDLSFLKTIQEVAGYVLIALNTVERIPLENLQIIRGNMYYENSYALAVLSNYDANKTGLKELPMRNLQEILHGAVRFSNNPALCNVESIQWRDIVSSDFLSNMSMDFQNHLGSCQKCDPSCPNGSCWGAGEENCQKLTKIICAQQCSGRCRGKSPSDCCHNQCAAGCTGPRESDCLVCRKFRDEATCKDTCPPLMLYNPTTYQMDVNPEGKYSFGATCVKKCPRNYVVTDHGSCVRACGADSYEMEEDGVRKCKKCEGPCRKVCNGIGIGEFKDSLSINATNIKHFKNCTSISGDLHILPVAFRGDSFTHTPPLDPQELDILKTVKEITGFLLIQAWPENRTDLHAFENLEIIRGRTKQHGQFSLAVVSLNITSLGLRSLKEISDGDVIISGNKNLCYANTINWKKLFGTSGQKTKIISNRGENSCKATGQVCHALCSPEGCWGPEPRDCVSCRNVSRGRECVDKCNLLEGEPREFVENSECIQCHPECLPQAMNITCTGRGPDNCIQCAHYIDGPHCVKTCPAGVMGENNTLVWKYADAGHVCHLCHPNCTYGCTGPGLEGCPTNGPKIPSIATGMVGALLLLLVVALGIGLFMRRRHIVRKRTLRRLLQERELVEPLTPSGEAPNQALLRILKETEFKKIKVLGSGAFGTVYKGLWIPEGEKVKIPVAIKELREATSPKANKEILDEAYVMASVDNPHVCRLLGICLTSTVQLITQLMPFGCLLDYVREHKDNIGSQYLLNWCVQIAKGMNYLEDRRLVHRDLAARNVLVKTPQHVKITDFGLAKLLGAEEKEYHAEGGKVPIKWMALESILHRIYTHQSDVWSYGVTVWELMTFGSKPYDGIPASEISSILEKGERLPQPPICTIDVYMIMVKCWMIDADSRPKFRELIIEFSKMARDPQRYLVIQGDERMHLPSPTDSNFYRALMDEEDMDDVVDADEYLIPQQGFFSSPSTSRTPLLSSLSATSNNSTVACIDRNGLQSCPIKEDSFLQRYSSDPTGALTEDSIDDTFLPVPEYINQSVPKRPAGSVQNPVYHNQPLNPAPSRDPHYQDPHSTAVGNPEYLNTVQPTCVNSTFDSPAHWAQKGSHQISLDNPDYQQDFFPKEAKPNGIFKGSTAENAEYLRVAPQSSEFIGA
Chain of Receptor tyrosine-protein kinase erbB-2 (Homo sapiens) (P04626 whole entry): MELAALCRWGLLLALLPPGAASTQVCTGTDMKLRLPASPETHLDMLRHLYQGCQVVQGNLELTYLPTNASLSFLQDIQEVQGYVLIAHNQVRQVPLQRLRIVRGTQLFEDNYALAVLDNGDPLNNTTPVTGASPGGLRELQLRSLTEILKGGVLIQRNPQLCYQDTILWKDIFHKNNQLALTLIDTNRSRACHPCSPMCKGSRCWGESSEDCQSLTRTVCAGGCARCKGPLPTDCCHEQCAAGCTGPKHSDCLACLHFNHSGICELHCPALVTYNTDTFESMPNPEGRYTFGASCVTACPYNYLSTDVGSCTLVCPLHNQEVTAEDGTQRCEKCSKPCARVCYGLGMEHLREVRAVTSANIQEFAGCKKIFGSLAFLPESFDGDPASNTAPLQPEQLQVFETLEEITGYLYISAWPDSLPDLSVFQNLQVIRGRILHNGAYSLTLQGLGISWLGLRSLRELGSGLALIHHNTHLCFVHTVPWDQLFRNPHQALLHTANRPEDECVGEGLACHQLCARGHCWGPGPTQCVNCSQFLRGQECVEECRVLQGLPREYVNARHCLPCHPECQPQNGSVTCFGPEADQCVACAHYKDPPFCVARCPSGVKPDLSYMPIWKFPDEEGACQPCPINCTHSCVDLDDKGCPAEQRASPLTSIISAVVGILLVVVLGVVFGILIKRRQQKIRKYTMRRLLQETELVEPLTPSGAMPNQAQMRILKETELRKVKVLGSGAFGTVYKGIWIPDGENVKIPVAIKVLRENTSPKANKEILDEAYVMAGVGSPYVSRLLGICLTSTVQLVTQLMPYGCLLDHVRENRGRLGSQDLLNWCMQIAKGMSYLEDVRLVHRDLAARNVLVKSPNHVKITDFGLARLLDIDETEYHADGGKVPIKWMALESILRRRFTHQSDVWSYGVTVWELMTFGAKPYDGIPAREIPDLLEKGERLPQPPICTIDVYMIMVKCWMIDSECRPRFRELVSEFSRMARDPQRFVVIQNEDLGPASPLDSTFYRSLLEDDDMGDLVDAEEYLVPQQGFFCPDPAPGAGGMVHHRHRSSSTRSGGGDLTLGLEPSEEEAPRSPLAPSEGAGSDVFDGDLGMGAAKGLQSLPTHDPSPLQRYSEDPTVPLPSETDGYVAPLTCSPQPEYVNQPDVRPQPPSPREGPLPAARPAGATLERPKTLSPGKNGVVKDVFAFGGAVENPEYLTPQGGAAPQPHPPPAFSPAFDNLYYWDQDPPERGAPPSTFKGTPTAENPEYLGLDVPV

SMILES | IC50 [1] | GI50 (PC-3) | GI50 (HT-29) | inhibition [2] | GI50 (A498) | GI50 (IGROV-1) | GI50 (NCI-H322M) | GI50 (TK-10) | GI50 (EKVX) | GI50 (ACHN) | GI50 (SK-OV-3) | GI50 (HOP-92) | GI50 (SNB-75)
COCCOc1cc2ncnc(-c3c[nH]c4cc(F)c(Cl)cc34)c2cc1OCCOC | 472 nM | – | – | – | – | – | – | – | – | – | – | – | –
COc1cc2ncnc(-c3c[nH]c4ccc(Br)cc34)c2cc1OC | 131 nM | – | – | – | – | – | – | – | – | – | – | – | –
COc1cc2ncnc(-c3c[nH]c4cc(F)c(Cl)cc34)c2cc1OCCCN1CCOCC1 | 333 nM | 490 nM | 3700 nM | 19% | 2900 nM | 108 nM | 38 nM | 97.6 nM | 89.7 nM | 215 nM | 592 nM | 504 nM | 49.3 nM

Further lines, with some results ahead:

IC50 [1] | SMILES | GI50 (PC-3) | GI50 (HT-29) | inhibition [2] | GI50 (A498) | GI50 (IGROV-1) | GI50 (NCI-H322M) | GI50 (TK-10) | GI50 (EKVX) | GI50 (ACHN) | GI50 (SK-OV-3) | GI50 (HOP-92) | GI50 (SNB-75)
533 nM | COc1cc2ncnc(-c3c[nH]c4cc(F)c(C)cc34)c2cc1OC | – | – | – | – | – | – | – | – | – | – | – | –
209 nM | COc1cc2ncnc(-c3c[nH]c4cc(F)c(Cl)cc34)c2cc1OC | 766 nM | 848 nM | 3% | 492 nM | 424 nM | 255 nM | 325 nM | 410 nM | 222 nM | 711 nM | 1750 nM | 204 nM
